For one data set, the system named is Streptococcus pneumoniae. Put plainly: Antibacterial activity against Streptococcus pneumoniae 6303 assessed as bacterial growth inhibition incubated for 16 hrs by CLSI based broth microdilution method. Format: functional. The method, boiled down:
(§1)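 CLSI broth microdilution in LB: eleven 2-fold serial dilutions, 0.10–100 µM. DMSO vehicle/negative control diluted from 0.5% v/v. Wells seeded with ~10⁵ cells from log-phase culture (OD₆₀₀ 0.6–0.8), held 16 h at 37 °C. MIC taken as the lowest concentration preventing growth by OD₆₀₀ turbidity. Minimum three independent experiments.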

Data set [1] deals with Staphylococcus epidermidis. Put plainly: Antibacterial activity against Staphylococcus epidermidis 12228 assessed as bacterial growth inhibition incubated for 16 hrs by CLSI based broth microdilution method. Format: functional. The method, boiled down: as §1
(Broth dilution looks for growth in wells or tubes with falling amounts of substance.)

In a further data set the test system is Enterococcus. Put plainly: Antibacterial activity against vancomycin-resistant Enterococcus 700221 assessed as bacterial growth inhibition incubated for 16 hrs by CLSI based broth microdilution method. Type of data set: functional. An outline of the steps:
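Growth scored by OD₆₀₀ turbidity after 16 h at 37 °C; MIC is the lowest concentration preventing growth. DMSO vehicle control up to 0.5% v/v. Three or more independent experiments.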

Data set [2] concerns Staphylococcus aureus. Put plainly: Antibacterial activity against Staphylococcus aureus clinical isolate 129 assessed as bacterial growth inhibition incubated for 16 hrs by CLSI based broth microdilution method. Format: functional.
The test system of data set [3] is Staphylococcus aureus. Kind of data set: Antibacterial activity against Staphylococcus aureus clinical isolate 138 assessed as bacterial growth inhibition incubated for 16 hrs by CLSI based broth microdilution method. Type of data set: functional.
In data set [4] the test system is Staphylococcus aureus. Kind of data set: Antibacterial activity against methicillin-resistant Staphylococcus aureus 1707 assessed as bacterial growth inhibition incubated for 16 hrs by CLSI based broth microdilution method. Format: functional. An outline of the steps:
(§2)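 Broth microdilution per CLSI in LB, eleven two-fold serial dilutions spanning 0.10 to 100 µM. Inoculum ~10⁵ cells/well from fresh log-phase culture (OD₆₀₀ 0.6–0.8). MIC taken as lowest concentration preventing growth after 16 h at 37 °C, read by OD₆₀₀ turbidity. DMSO vehicle control, top 0.5% v/v. At least three independent experiments.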

Data set [5] is described as follows: Metal chelating activity assessed as formation of phenazine-iron complex measured for 1 to 60 mins by UV-vis spectroscopy. Particulars: time 1-60 min. The method, boiled down: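 Compound from a 10 mM DMSO stock diluted in DMSO in a cuvette, alone or with ammonium iron(II) sulfate hexahydrate (10 mM aqueous stock). Spectra of the compound-only cuvette and the iron-containing cuvette are compared by UV-vis spectrometry to judge phenazine–iron(II) complex formation.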

Data set [6] relates to Staphylococcus aureus. Put plainly: Antibacterial activity against methicillin-resistant Staphylococcus aureus BAA-1707 assessed as bacterial growth inhibition incubated for 16 hrs by CLSI based broth microdilution method. Format: functional. The method, boiled down: as §2
Data set [7] relates to Staphylococcus aureus. Put plainly: Antibacterial activity against Staphylococcus aureus clinical isolate 156 assessed as bacterial growth inhibition incubated for 16 hrs by CLSI based broth microdilution method. Type of data set: functional.
Data set [8] relates to Staphylococcus epidermidis. Kind of data set: Antibacterial activity against methicillin-resistant Staphylococcus epidermidis 35984 assessed as bacterial growth inhibition incubated for 16 hrs by CLSI based broth microdilution method. Format: functional. An outline of the steps: as §2
Data set [9] has as its system Staphylococcus aureus. Put plainly: Antibacterial activity against methicillin-resistant Staphylococcus aureus clinical isolate 1 assessed as bacterial growth inhibition incubated for 16 hrs by CLSI based broth microdilution method. Type of data set: functional.
Data set [10] concerns Staphylococcus aureus. Put plainly: Antibacterial activity against Staphylococcus aureus clinical isolate 147 assessed as bacterial growth inhibition incubated for 16 hrs by CLSI based broth microdilution method. Type of data set: functional.
In data set [11] the test system is Staphylococcus epidermidis. Put plainly: Antibacterial activity against Staphylococcus epidermidis clinical isolate CL-1 assessed as bacterial growth inhibition incubated for 16 hrs by CLSI based broth microdilution method. Type of data set: functional.
Data set [12] relates to Staphylococcus aureus. Put plainly: Antibacterial activity against methicillin-resistant Staphylococcus aureus 1707 assessed as zone of inhibition at 10 mM incubated for 16 hrs by agar diffusion assay. Format: functional. An outline of the steps:
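Modified Kirby-Bauer disk diffusion. 100 µL MRSA 1707 inoculum (OD₆₀₀ 0.7, ~10⁸ CFU) spread on LB agar and left 30 min. 10 µL of 10 mM DMSO compound solution then pipetted onto the plate. Incubation 16 h at 37 °C; zone of inhibition area (cm²) measured. Three independent experiments.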

Data set [13] can be described thus: Hemolytic activity against red blood cells (unknown origin) at 200 uM. Format: toxicity, cell-based, Erythrocyte. Particulars: read-out: Activity.
For data set [14], the system named is Staphylococcus aureus. Kind of data set: Antibacterial activity against methicillin-resistant Staphylococcus aureus clinical isolate 2 assessed as bacterial growth inhibition incubated for 16 hrs by CLSI based broth microdilution method. Type of data set: functional.
The test system of a further data set is Enterococcus faecalis. Put plainly: Antibacterial activity against Enterococcus faecalis OG1RF assessed as bacterial growth inhibition incubated for 16 hrs by CLSI based broth microdilution method. Format: functional. An outline of the steps:
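Broth microdilution per CLSI in brain-heart infusion: eleven 2-fold dilutions spanning 0.10–100 µM, with DMSO vehicle/negative control topping at 0.5% v/v. Inoculum ~10⁵ cells/well from log-phase culture (OD₆₀₀ 0.6–0.8). 37 °C, 16 h. MIC is the lowest concentration preventing growth, read as OD₆₀₀ turbidity. At least three independent experiments.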

For data set [15], the system named is Staphylococcus aureus. Kind of data set: Antibacterial activity against methicillin-resistant Staphylococcus aureus BAA-44 assessed as bacterial growth inhibition incubated for 16 hrs by CLSI based broth microdilution method. Format: functional. The method, boiled down: as §2
Data set [16] can be described thus: Cytotoxicity against HEK293 cells incubated for 48 hrs by MTT assay. Particulars: human. Format: toxicity, cell-based. An outline of the steps:
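HEK-293 cells (10⁴/well) in DMEM with 10% FBS, penicillin/streptomycin, settled overnight at 37 °C, 5% CO₂. Medium replaced with compound at 0.10–100 µM (2-fold steps); DMSO as negative control. After 48 h at 37 °C, MTT (5 mg/mL stock) added for 3 h. Formazan dissolved in DMSO, OD read at 570 nm. Eight replicates per treatment.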
(In general: Formazan colour is commonly taken as a measure of viable cells.)

Data set [17] is described as follows: Lipophilicity, LogP of compound in octanol-water mixture incubated for 1 hr by UV-vis spectroscopy. Format: physicochemical. The method, boiled down: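 Shake-flask partition: compound in octanol (1% v/v DMSO) mixed with equal volume water, stirred vigorously, left 1 h at room temperature to separate. Octanol-phase concentration measured by UV-Vis at 370 or 380 nm against a serial-dilution standard curve. Water concentration obtained by mass balance; LogP = log10(Coct/Cw). Acetophenone as positive control. Three independent experiments.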

Converted amounts (≈) assume the structure as drawn. The source made the active and inactive calls. No cut-off for these calls is given here.

As to `O=[N+]([O-])c1ccc(CS(=O)(=O)Oc2c(Br)cc(Br)c3nc4ccccc4nc23)cc1`, the MIC in the data set on Streptococcus pneumoniae stood at 4.69 µM (≈ 2.59 µg/mL); in data set [1], 4.69 µM (≈ 2.59 µg/mL); with Enterococcus, 9.38 µM (≈ 5.19 µg/mL); in the data set on Staphylococcus aureus [2], 6.25 µM (≈ 3.46 µg/mL); in the data set with Staphylococcus aureus [3], 4.69 µM (≈ 2.59 µg/mL); with Staphylococcus aureus [4], 0.78 µM (≈ 0.431 µg/mL). The MIC in the data set on Staphylococcus aureus [6] was 0.78 µM (≈ 0.431 µg/mL); in the data set on Staphylococcus aureus [7], 6.25 µM (≈ 3.46 µg/mL); in data set [8], 4.69 µM (≈ 2.59 µg/mL); in the data set with Staphylococcus aureus [9], 3.13 µM (≈ 1.73 µg/mL); with Staphylococcus aureus [10], 6.25 µM (≈ 3.46 µg/mL); in [11], 6.25 µM (≈ 3.46 µg/mL). The figures for the MIC in the data set on Staphylococcus aureus [14], in the data set with Enterococcus faecalis and with Staphylococcus aureus [15] were 2.35 µM (≈ 1.3 µg/mL), 37.5 µM (≈ 20.7 µg/mL) and 1.56 µM (≈ 0.863 µg/mL), respectively. Further, the result in data set [5] was inactive. For the same molecule, the “diameter of the inhibition zone (DIZ)” value in the data set with Staphylococcus aureus [12] came to 1.13 cm2. For the same molecule, the hemolysis at 200 µM in data set [13] was less than 1%. This molecule also returned a CC50 at 48 h in data set [16] of 51.7 µM. Further, the logP at 1 h in data set [17] was 0.42.

`Cc1cccc2nc3c(O)c(Br)c(Cl)c(Br)c3nc12`: the MIC (with Streptococcus pneumoniae; in data set [1]; in the data set on Enterococcus; in the data set on Staphylococcus aureus [2]; in the data set with Staphylococcus aureus [3]; in the data set with Staphylococcus aureus [4]) was 0.1 µM (≈ 0.0402 µg/mL) each time. For the same molecule, the MIC in the data set on Staphylococcus aureus [6] was found to be 0.1 µM (≈ 0.0402 µg/mL); in the data set with Staphylococcus aureus [7], 0.1 µM (≈ 0.0402 µg/mL); in data set [8], 0.1 µM (≈ 0.0402 µg/mL); in the data set on Staphylococcus aureus [9], 0.1 µM (≈ 0.0402 µg/mL); in the data set on Staphylococcus aureus [10] it was 0.1 µM (≈ 0.0402 µg/mL); in data set [11] it was 0.39 µM (≈ 0.157 µg/mL). Further, the values for the MIC in the data set on Staphylococcus aureus [14], in the data set on Enterococcus faecalis and in the data set on Staphylococcus aureus [15] were 0.15 µM (≈ 0.0604 µg/mL), 0.39 µM (≈ 0.157 µg/mL) and 0.15 µM (≈ 0.0604 µg/mL), respectively. In addition, the result in data set [5] was inactive. Further, the “diameter of the inhibition zone (DIZ)” value in the data set with Staphylococcus aureus [12] is 3.85 cm2. In [13], the hemolysis at 200 µM is less than 1%. This molecule also had a CC50 at 48 h in [16] of 18.3 µM. In data set [17], the logP at 1 h was determined as 0.81.

In the case of `Oc1c(Br)cc(Br)c2nc3ccccc3nc12`, the MIC came out at 1.17 µM (≈ 0.414 µg/mL) in the data set on Streptococcus pneumoniae; 2.35 µM (≈ 0.832 µg/mL) in [1]; 0.78 µM (≈ 0.276 µg/mL) with Staphylococcus aureus [9]; 1.56 µM (≈ 0.552 µg/mL) with Staphylococcus aureus [14]; 18.8 µM (≈ 6.66 µg/mL) in the data set with Enterococcus faecalis. Besides, the outcome in data set [5] was Active. Further, the “diameter of the inhibition zone (DIZ)” value in the data set on Staphylococcus aureus [12] is reported as 5.08 cm2. The hemolysis at 200 µM in data set [13] was less than 1%. In [17], the logP at 1 h is 0.25.

Turning to `Cc1cccc2nc3c(OS(=O)(=O)Cc4ccc([N+](=O)[O-])cc4)c(Br)c(Cl)c(Br)c3nc12`, the MIC amounted to 0.15 µM (≈ 0.0902 µg/mL) with Streptococcus pneumoniae; 0.59 µM (≈ 0.355 µg/mL) in data set [1]; 0.15 µM (≈ 0.0902 µg/mL) in the data set on Enterococcus; 0.39 µM (≈ 0.235 µg/mL) in the data set with Staphylococcus aureus [3]; 0.1 µM (≈ 0.0602 µg/mL) with Staphylococcus aureus [4]; 0.1 µM (≈ 0.0602 µg/mL) in the data set with Staphylococcus aureus [6]. Besides, the MIC is 0.59 µM (≈ 0.355 µg/mL) in the data set with Staphylococcus aureus [7]; 0.15 µM (≈ 0.0902 µg/mL) in data set [8]; 0.3 µM (≈ 0.18 µg/mL) in the data set on Staphylococcus aureus [9]; 0.59 µM (≈ 0.355 µg/mL) in the data set on Staphylococcus aureus [10]; 2.35 µM (≈ 1.41 µg/mL) in data set [11]; 0.3 µM (≈ 0.18 µg/mL) in the data set with Staphylococcus aureus [14]. The results for the MIC in the data set on Enterococcus faecalis and in the data set on Staphylococcus aureus [15] were 4.69 µM (≈ 2.82 µg/mL) and 0.3 µM (≈ 0.18 µg/mL), respectively. In data set [5], the result was Active. The “diameter of the inhibition zone (DIZ)” value in the data set on Staphylococcus aureus [12] is 0.87 cm2. Besides, the hemolysis at 200 µM in [13] was less than 1%. In data set [16], this molecule came in with a CC50 at 48 h of 34.1 µM. For the same molecule, the logP at 1 h in data set [17] came out at 3.11.

As a reminder, the MIC is the lowest concentration that inhibits growth of the organism. In general, CC50 refers to the concentration at which the toxic effect on the cells reaches its halfway point. Lower therefore signals harm at low concentration. For orientation: logP means a log measure of how a compound divides between an organic and an aqueous phase.

For the origin of these results see ChEMBL document CHEMBL5329167, “Design, synthesis and evaluation of halogenated phenazine antibacterial prodrugs targeting nitroreductase enzymes for activation” (RSC Med Chem, 2023).
